Results collected from several papers.
Each line is one published result; the experiments were not run side by side.
Target: Protein kinase C zeta type (PRKCZ, Homo sapiens, UniProt Q05513)
Sequence (Q05513 1-592, as in one of the studies): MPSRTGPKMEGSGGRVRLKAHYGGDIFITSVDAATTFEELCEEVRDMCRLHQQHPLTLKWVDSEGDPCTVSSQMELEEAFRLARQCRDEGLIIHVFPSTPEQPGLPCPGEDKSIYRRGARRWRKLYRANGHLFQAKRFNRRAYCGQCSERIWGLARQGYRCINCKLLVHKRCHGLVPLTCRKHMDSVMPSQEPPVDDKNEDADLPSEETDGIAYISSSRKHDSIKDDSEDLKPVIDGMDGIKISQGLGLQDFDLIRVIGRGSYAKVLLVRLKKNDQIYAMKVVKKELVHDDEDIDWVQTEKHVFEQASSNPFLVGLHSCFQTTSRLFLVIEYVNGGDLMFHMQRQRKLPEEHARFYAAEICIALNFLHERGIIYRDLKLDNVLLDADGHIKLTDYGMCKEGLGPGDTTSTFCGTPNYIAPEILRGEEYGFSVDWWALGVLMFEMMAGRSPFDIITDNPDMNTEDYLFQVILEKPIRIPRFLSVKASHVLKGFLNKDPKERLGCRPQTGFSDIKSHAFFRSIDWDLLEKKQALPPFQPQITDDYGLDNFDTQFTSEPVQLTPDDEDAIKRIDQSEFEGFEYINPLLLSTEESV

With Cc1ccc(NC(=O)c2ccc(C)c(C(F)(F)F)c2)cc1C#Cc1nn(C2CCC(O)CC2)c2ncnc(N)c12 (centres unmarked) the remaining signal was 99% (cell-free assay; 10 µM).
The inhibition of COc1cccc2c(NCc3ccccc3)nc(-n3c(N)nc4ccccc43)nc12 is reported as 19.7% (target engagement in cells; inhibitor; chemoproteomics; 20 mM).
With CN1CCC2(CC1)NC(=O)c1c(c3ccc(Cl)c(Cl)c3n1C)C2C#N (racemic) the ΔTm was 0 °C (thermal stability; DSF; 10 µM).
With COc1cc(Nc2cnc(C#N)c(O[C@H](C)CN(C)C)n2)ncc1-c1cnn(C)c1 the remaining activity was 121% (enzyme activity; inhibitor; radiometric; 1 µM).
COc1cc(-c2cc(-c3ccc(N4CCNCC4)cc3)cnc2C)cc(OC)c1OC has an inhibition of 3% (enzyme activity; inhibitor; 1 µM).
The remaining activity of O=C(Nc1cnn(-c2csc(C(=O)NC3COC3)c2)c1)Nc1c(F)cccc1Cl is reported as 93.6% (enzyme activity; inhibitor; 5 µM).
For CCC1(CC)NC(=O)c2c(c3ccc(Cl)c(Cl)c3n2C)C1C#N (centres unmarked), the ΔTm was -0.4 °C (thermal stability; DSF; 10 µM).
With CC(C)(C)c1nc2c(s1)c1nc(N)ncc1c1ccc(NS(=O)(=O)c3c(F)cccc3F)c(F)c12 the remaining activity was 107% (enzyme activity; inhibitor; radiometric; 1 µM).
For O=C1Nc2ccc(Cl)cc2C1=Cc1cc(Cl)c(O)c(Cl)c1, the remaining signal was 95.3% (cell-free assay; 0.5 µM).
With CCN(CC)c1ccc(C2=NNC(=O)CC2C)cc1[N+](=O)[O-] (centres unmarked) the remaining activity was 102% (enzyme activity; inhibitor; 10 µM).
With Cn1c2c(c3ccc(Cl)c(Cl)c31)C(C#N)C1(CCCC1)NC2=O (centres unmarked) the ΔTm was -0.2 °C (thermal stability; DSF; 10 µM).
Oc1cccc(-c2nc(N3CCOCC3)c3oc4ncccc4c3n2)c1 gave a remaining activity of 98% (enzyme activity; inhibitor; 10 µM).
For CC(C)(O)[C@H]1CC[C@H](Nc2ccc3ncc(-c4cccc(C(F)(F)F)c4)n3n2)CC1, the remaining activity was 98% (enzyme activity; inhibitor; 1 µM).
With Cc1cc(NC(=O)c2cccc3cc(-c4cccc5[nH]nc(N)c45)ccc23)ccc1F the activity vs control was 99% (enzyme activity; inhibitor; 0.1 µM).
CC/C(=N\NC(=O)NCc1cccc(O)c1)c1ccc(O)c(C)c1O has an inhibition of 11% (enzyme activity; inhibitor; 0.1 µM).
CCN(CC)CCNC(=O)c1c(C)[nH]c(/C=C2\C(=O)Nc3ccc(F)cc32)c1C gave an inhibition of -2% (enzyme activity; inhibitor; 10 µM).
Nc1nc(Nc2ccccc2)sc1C(=O)c1c(F)cccc1F has a remaining activity of 83% (enzyme activity; inhibitor; 10 µM).
